Test results from ChEMBL document CHEMBL1135789, “Novel structures derived from 2-[[(2-pyridyl)methyl]thio]-1H-benzimidazole as anti-Helicobacter pylori agents, Part 2” (J Med Chem, 2002).
In brackets after ≈: the same amount, converted by molar mass.

Key:
Mus musculus [1] = assay: Maximum plasma concentration (Cmax) after oral dosing by gavage needle at 30 mg/kg in C57BL/6NTac female mice; Not checked; assay type: ADME, organism-based; parameters: dose 30 mg/kg, route oral; settings: in vivo
Method in brief: (§1)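 Single oral gavage dose of 30 mg/kg in 85:15 0.5% aqueous hydroxypropylmethylcellulose:PEG-400, given to female C57BL/6NTac mice (6 weeks, 20 g). Plasma was diluted with MeCN to remove proteins, and the parent compound was quantified by LC-MS in single ion recording mode against calibration curves (LLOQ 10-50 ng/mL).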

Helicobacter pylori [2] = assay: Minimum bacterial concentration (MBC) at which maximum growth inhibition against Helicobacter pylori has occurred; assay type: functional
Method in brief: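 Strain ARHp206. Aliquots from microdilution wells showing no growth were plated on trypticase soy agar with 5% sheep blood. The MBC was judged by visual inspection as the concentration giving maximum growth inhibition.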

Helicobacter pylori [3] = assay: Minimum inhibitory concentration against Helicobacter pylori (Helicobacter pylori) ARHp strain 115; assay type: functional
Method in brief: (§2)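 Broth microdilution with two-fold serial dilutions in Brucella broth plus 5% (v/v) heat-inactivated FCS. Strains were pre-grown microaerophilically (5% O2, 10% CO2, 85% N2) on blood agar at 37 °C and passaged twice. The inoculum was a final 10^7 cells/mL.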

Helicobacter pylori [4] = assay: Minimum inhibitory concentration against Helicobacter pylori (Helicobacter pylori) ARHp strain 81; assay type: functional; method in brief: as §2
Helicobacter pylori [5] = assay: Minimum inhibitory concentration against Helicobacter pylori (Helicobacter pylori) ARHp strain 80; assay type: functional; method in brief: as §2
Helicobacter pylori [6] = assay: Minimum inhibitory concentration against Helicobacter pylori (Helicobacter pylori) ARHp strain 206; assay type: functional; method in brief: as §2
Mus musculus [7] = assay: AUC (area under curve) after oral dosing by gavage needle at 30 mg/kg in C57BL/6NTac female mice; Not checked; assay type: ADME, organism-based, Plasma; parameters: dose 30 mg/kg, route oral; settings: in vivo; method in brief: as §1
Mus musculus [8] = assay: AUC (area under curve) after oral dosing by gavage needle at 30 mg/kg in C57BL/6NTac female mice; assay type: ADME, organism-based, Plasma; parameters: dose 30 mg/kg, route oral; settings: in vivo; method in brief: as §1
[9] = Maximum plasma concentration (Cmax) after oral dosing by gavage needle at 30 mg/kg in C57BL/6NTac female mice; assay type: ADME, organism-based; parameters: dose 30 mg/kg, route oral; settings: mouse; method in brief: as §1
Mus musculus [10] = assay: AUC (area under curve) after oral dosing by gavage needle at 30 mg/kg in C57BL/6NTac female mice; Not detected; assay type: ADME, organism-based, Plasma; parameters: dose 30 mg/kg, route oral; settings: in vivo; method in brief: as §1
Mus musculus [11] = assay: Maximum plasma concentration (Cmax) after oral dosing by gavage needle at 30 mg/kg in C57BL/6NTac female mice; Not detected; assay type: ADME, organism-based; parameters: dose 30 mg/kg, route oral; settings: in vivo; method in brief: as §1

| Cmax (Mus musculus [1]) | MIC (Helicobacter pylori [3]) | MIC (Helicobacter pylori [4]) | MIC (Helicobacter pylori [5]) | MIC (Helicobacter pylori [6]) | AUC (Mus musculus [7]) | AUC (Mus musculus [8]) | Cmax [9] | AUC (Mus musculus [10]) | Cmax (Mus musculus [11]) | Structure (SMILES) | MBC (Helicobacter pylori [2]) |
| --- | --- | --- | --- | --- | --- | --- | --- | --- | --- | --- | --- |
| Not checked | 0.25 µg/mL (≈ 0.609 µM) | 0.5 µg/mL (≈ 1.22 µM) | 0.25 µg/mL (≈ 0.609 µM) | 0.5 µg/mL (≈ 1.22 µM) | Not checked |  |  |  |  | Cc1c(CSc2ccncc2)cccc1SCCOC(=O)Nc1ccccc1 | 8 µg/mL (≈ 19.5 µM) |
|  | 0.5 µg/mL (≈ 1.11 µM) | 0.5 µg/mL (≈ 1.11 µM) | 0.5 µg/mL (≈ 1.11 µM) | 0.5 µg/mL (≈ 1.11 µM) |  | 283 ng·h/mL | 140 ng/mL |  |  | Cc1c(CSc2nc3ccccc3[nH]2)cccc1SCCNC(=O)Nc1ccccc1 | 8 µg/mL (≈ 17.8 µM) |
| Not checked | 0.06 µg/mL (≈ 0.164 µM) | 0.06 µg/mL (≈ 0.164 µM) | 0.06 µg/mL (≈ 0.164 µM) | 0.12 µg/mL (≈ 0.328 µM) | Not checked |  |  |  |  | CC1(C)S[C@@H]2[C@H](NC(=O)[C@H](N)c3ccc(O)cc3)C(=O)N2[C@H]1C(=O)O [AMOXICILLIN] |  |
| Not checked | 4 µg/mL (≈ 12.1 µM) | 8 µg/mL (≈ 24.3 µM) | 4 µg/mL (≈ 12.1 µM) | 8 µg/mL (≈ 24.3 µM) | Not checked |  |  |  |  | Cc1c(CSc2nc3ccccc3[nH]2)cccc1SCCN | > 8 µg/mL |
| Not checked | > 16 µg/mL | > 16 µg/mL | > 16 µg/mL | > 16 µg/mL | Not checked |  |  |  |  | Cc1c(CSc2nc3ccccc3[nH]2)cccc1SCC(=O)O | > 8 µg/mL |
| Not checked | 1 µg/mL (≈ 3.03 µM) | 1 µg/mL (≈ 3.03 µM) | 1 µg/mL (≈ 3.03 µM) | 1 µg/mL (≈ 3.03 µM) | Not checked |  |  |  |  | Cc1c(CSc2nc3ccccc3[nH]2)cccc1SCCO | > 8 µg/mL |
|  | 0.5 µg/mL (≈ 1.01 µM) | 1 µg/mL (≈ 2.03 µM) | 0.5 µg/mL (≈ 1.01 µM) | 1 µg/mL (≈ 2.03 µM) |  | 299 ng·h/mL | 331 ng/mL |  |  | Cc1c(CSc2nc3ccccc3[nH]2)cccc1SCCOC(=O)Nc1ccc(N(C)C)cc1 | > 8 µg/mL |
|  | 0.25 µg/mL (≈ 0.515 µM) | 0.5 µg/mL (≈ 1.03 µM) | 0.25 µg/mL (≈ 0.515 µM) | 0.5 µg/mL (≈ 1.03 µM) |  | 1130 ng·h/mL | 398 ng/mL |  |  | Cc1c(CSc2nc3ccccc3[nH]2)cccc1SCCOC(=O)Nc1ccc(F)c(F)c1 | 8 µg/mL (≈ 16.5 µM) |
|  | 0.25 µg/mL (≈ 0.574 µM) | 0.5 µg/mL (≈ 1.15 µM) | 0.25 µg/mL (≈ 0.574 µM) | 0.5 µg/mL (≈ 1.15 µM) |  | 271 ng·h/mL | 471 ng/mL |  |  | Cc1c(CSc2nc3ccccc3[nH]2)cccc1SCCNC(=O)c1cnccn1 | > 8 µg/mL |
|  | 1 µg/mL (≈ 2.31 µM) | 1 µg/mL (≈ 2.31 µM) | 1 µg/mL (≈ 2.31 µM) | 1 µg/mL (≈ 2.31 µM) |  |  |  | Not detected | Not detected | Cc1c(CSc2nc3ccccc3[nH]2)cccc1SCC(=O)NCc1ccccc1 | 1 µg/mL (≈ 2.31 µM) |
|  | < 0.06 µg/mL | < 0.06 µg/mL | < 0.06 µg/mL | < 0.06 µg/mL |  | 1770 ng·h/mL | 1000 ng/mL |  |  | CC[C@H]1OC(=O)[C@H](C)[C@@H](O[C@H]2C[C@@](C)(OC)[C@@H](O)[C@H](C)O2)[C@H](C)[C@@H](O[C@@H]2O[C@H](C)C[C@H](N(C)C)[C@H]2O)[C@](C)(OC)C[C@@H](C)C(=O)[C@H](C)[C@@H](O)[C@]1(C)O [CLARITHROMYCIN] |  |
|  | 0.5 µg/mL (≈ 1.11 µM) | 0.5 µg/mL (≈ 1.11 µM) | 0.5 µg/mL (≈ 1.11 µM) | 0.5 µg/mL (≈ 1.11 µM) |  | 2070 ng·h/mL | 906 ng/mL |  |  | Cc1c(CSc2nc3ccccc3[nH]2)cccc1SCCOC(=O)Nc1ccccc1 | 1 µg/mL (≈ 2.22 µM) |
|  | 0.25 µg/mL (≈ 0.521 µM) | 0.5 µg/mL (≈ 1.04 µM) | 0.25 µg/mL (≈ 0.521 µM) | 0.5 µg/mL (≈ 1.04 µM) |  | 1630 ng·h/mL | 797 ng/mL |  |  | COc1cccc(NC(=O)OCCSc2cccc(CSc3nc4ccccc4[nH]3)c2C)c1 | 8 µg/mL (≈ 16.7 µM) |
|  | 0.5 µg/mL (≈ 1.2 µM) | 0.5 µg/mL (≈ 1.2 µM) | 0.5 µg/mL (≈ 1.2 µM) | 0.5 µg/mL (≈ 1.2 µM) |  | 99 ng·h/mL | 74 ng/mL |  |  | Cc1c(CSc2nccs2)cccc1SCCOC(=O)Nc1ccccc1 | 8 µg/mL (≈ 19.2 µM) |
|  | 1 µg/mL (≈ 2.25 µM) | 1 µg/mL (≈ 2.25 µM) | 1 µg/mL (≈ 2.25 µM) | 1 µg/mL (≈ 2.25 µM) |  |  |  |  |  | CN(C)[C@@H]1C(O)=C(C(N)=O)C(=O)[C@@]2(O)C(O)=C3C(=O)c4c(O)cccc4[C@@](C)(O)[C@H]3C[C@@H]12 [TETRACYCLINE] |  |
| Not checked | 4 µg/mL (≈ 7.68 µM) | 8 µg/mL (≈ 15.4 µM) | 4 µg/mL (≈ 7.68 µM) | 8 µg/mL (≈ 15.4 µM) | Not checked |  |  |  |  | Cc1c(CSc2nc3ccccc3[nH]2)cccc1SCCNS(=O)(=O)c1cccc2cccnc12 | > 8 µg/mL |
|  | 0.25 µg/mL (≈ 0.607 µM) | 0.5 µg/mL (≈ 1.21 µM) | 0.25 µg/mL (≈ 0.607 µM) | 0.5 µg/mL (≈ 1.21 µM) |  | 135 ng·h/mL | 57 ng/mL |  |  | Cc1c(CSc2nc3ccccc3[nH]2)cccc1SCC(=O)N1CCCCC1 | > 8 µg/mL |
|  | 0.5 µg/mL (≈ 1.14 µM) | 1 µg/mL (≈ 2.27 µM) | 0.5 µg/mL (≈ 1.14 µM) | 1 µg/mL (≈ 2.27 µM) |  |  |  | Not detected | Not detected | Cc1c(CSc2nc3ccccc3[nH]2)cccc1SCC(=O)NCc1cccs1 | 8 µg/mL (≈ 18.2 µM) |

| Structure (SMILES) | Cmax (Mus musculus [1]) | MIC (Helicobacter pylori [3]) | MIC (Helicobacter pylori [4]) | MIC (Helicobacter pylori [5]) | MIC (Helicobacter pylori [6]) | AUC (Mus musculus [7]) | AUC (Mus musculus [8]) | Cmax [9] | AUC (Mus musculus [10]) | Cmax (Mus musculus [11]) | MBC (Helicobacter pylori [2]) |
| --- | --- | --- | --- | --- | --- | --- | --- | --- | --- | --- | --- |
| Cc1ncc([N+](=O)[O-])n1CCO [METRONIDAZOLE] | Not checked | 1 µg/mL (≈ 5.84 µM) | 1 µg/mL (≈ 5.84 µM) | 8 µg/mL (≈ 46.7 µM) | 1 µg/mL (≈ 5.84 µM) | Not checked |  |  |  |  |  |
